From ChEMBL document CHEMBL4261550, “Triazolopyrimidines identified as reversible myeloperoxidase inhibitors” (Medchemcomm, 2017)
Active and inactive are the calls of the source. No cut-off for these calls is given here.

Legend:
Myeloperoxidase [1] = biological target: T1, Myeloperoxidase (Homo sapiens, UniProt P05164); assay: Inhibition of human MPO assessed as reduction in enzyme-mediated chlorination by measuring reduction in HOCl formation in presence of H2O2/NaCl measured at 30 secs time interval for 5 mins by APF dye based fluorescence assay
T1 sequence (P05164 whole entry): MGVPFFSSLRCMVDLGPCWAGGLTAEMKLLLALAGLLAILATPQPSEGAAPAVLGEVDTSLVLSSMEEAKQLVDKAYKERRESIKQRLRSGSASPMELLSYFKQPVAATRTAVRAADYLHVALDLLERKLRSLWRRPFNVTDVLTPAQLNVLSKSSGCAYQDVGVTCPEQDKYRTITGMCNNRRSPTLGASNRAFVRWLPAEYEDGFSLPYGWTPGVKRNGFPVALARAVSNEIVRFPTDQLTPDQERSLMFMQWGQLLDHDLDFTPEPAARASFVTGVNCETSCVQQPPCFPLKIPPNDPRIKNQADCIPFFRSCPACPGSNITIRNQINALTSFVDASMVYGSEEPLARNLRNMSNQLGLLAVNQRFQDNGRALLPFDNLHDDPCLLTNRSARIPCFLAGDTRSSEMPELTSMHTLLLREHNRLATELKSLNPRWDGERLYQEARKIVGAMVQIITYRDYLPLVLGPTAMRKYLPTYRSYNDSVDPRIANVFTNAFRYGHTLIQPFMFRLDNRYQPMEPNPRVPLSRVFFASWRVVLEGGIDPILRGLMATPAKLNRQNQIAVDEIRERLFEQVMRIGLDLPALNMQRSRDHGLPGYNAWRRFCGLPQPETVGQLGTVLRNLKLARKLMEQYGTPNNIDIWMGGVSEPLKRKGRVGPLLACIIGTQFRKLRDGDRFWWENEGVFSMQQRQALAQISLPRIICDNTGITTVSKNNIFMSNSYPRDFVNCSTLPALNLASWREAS

[2] = Redox activity assessed as conversion of resazurin reagent to resorufin at 10 uM after 30 mins by fluorescence assay relative to control; assay type: physicochemical; details: 0.5 h
Procedure, shortened: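 Redox counterscreen: compound 10 μM final incubated with 5 μM resazurin reagent (final) 30 min; fluorescence intensity read; normalized to a reactive styrylpyrimidotriazinedione standard at 10 μM as 100%.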

[3] = biological target: T2, Myeloperoxidase (Homo sapiens) (UniProt P05164); assay: Ratio of IC50 for human MPO chlorination preincubated for 10 mins to IC50 for human MPO chlorination without preincubation
T2 sequence (whole entry): T1 sequence (P05164 whole entry)

[4] = Hypochlorus scavenging activity at 10 uM in presence of sodium hypochlorite after 15 mins by APF dye based fluorescence assay relative to control; assay type: functional
Procedure, shortened: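 NaOCl-scavenger counterscreen in 1536-well format: 50 μM NaOCl in place of MPO with APF reagent, compound 10 μM final; fluorescence intensity read after 15 min incubation; ≥20% loss of fluorescence flagged as interference.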

Myeloperoxidase [5] = biological target: T1, Myeloperoxidase; assay: Inhibition of human MPO assessed as reduction in enzyme-mediated chlorination by measuring reduction in HOCl formation preincubated for 10 mins followed by H2O2/NaCl addition and measured at 30 secs time interval for 5 mins by APF dye based fluorescence assay
Myeloperoxidase [6] = biological target: T1, Myeloperoxidase; assay: Inhibition of human MPO peroxidase activity in presence of H2O2 measured at 30 secs time interval for 5 mins by amplex red reagent based fluorescence assay
[7] = biological target: T2, Myeloperoxidase (Homo sapiens); assay: Inhibition of human MPO assessed as reduction in enzyme-mediated chlorination by measuring reduction in HOCl formation at 10 uM preincubated for 10 mins followed by H2O2/NaCl addition and measured at 30 secs time interval for 5 mins by APF dye based fluorescence assay relative to control
Procedure, shortened: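 HTS APF chlorination, 1536-well: 1.75 nM human MPO with 20 μM H2O2 final, compound 10 μM final, preincubated 10 min; APF reagent added, fluorescence 485/535 nm read every 30 s for 5 min; slope normalized to DMSO (0%) and no-MPO wells (100% inhibition).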

Myeloperoxidase [8] = biological target: T1, Myeloperoxidase; assay: Inhibition of MPO in human neutrophils assessed as reduction in PMA-stimulated HOCl production incubated for 3 mins and measured for 25 mins by luminol reagent based luminescence assay
Procedure, shortened: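 Neutrophils from healthy donors isolated by dextran sedimentation then Ficoll-Paque, resuspended in HBSS; 1.106 cells/mL stimulated with 100 nM PMA; inhibitor 22 μM down to 1 nM (1:3, 10 doses) in 10% ethanol/50% PEG/40% water, 3 min at rt; luminol 100 μM final, read 25 min at 37 °C; rate taken from initial linear region.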

Thyroid peroxidase = biological target: T3, Thyroid peroxidase (Homo sapiens, UniProt P07202); assay: Inhibition of recombinant human C-terminal His6-tagged TPO (15 to 839 residues) expressed in baculovirus infected insect cells assessed as reduction in H2O2-catalyzed 3,5-iodo tyrosine formation using 3-iodotyrosine and potassium iodide preincubated for 10 mins followed by 3,5-iodo tyrosine/potassium iodide/H2O2 addition and measured after 15 mins
T3 sequence (P07202 whole entry): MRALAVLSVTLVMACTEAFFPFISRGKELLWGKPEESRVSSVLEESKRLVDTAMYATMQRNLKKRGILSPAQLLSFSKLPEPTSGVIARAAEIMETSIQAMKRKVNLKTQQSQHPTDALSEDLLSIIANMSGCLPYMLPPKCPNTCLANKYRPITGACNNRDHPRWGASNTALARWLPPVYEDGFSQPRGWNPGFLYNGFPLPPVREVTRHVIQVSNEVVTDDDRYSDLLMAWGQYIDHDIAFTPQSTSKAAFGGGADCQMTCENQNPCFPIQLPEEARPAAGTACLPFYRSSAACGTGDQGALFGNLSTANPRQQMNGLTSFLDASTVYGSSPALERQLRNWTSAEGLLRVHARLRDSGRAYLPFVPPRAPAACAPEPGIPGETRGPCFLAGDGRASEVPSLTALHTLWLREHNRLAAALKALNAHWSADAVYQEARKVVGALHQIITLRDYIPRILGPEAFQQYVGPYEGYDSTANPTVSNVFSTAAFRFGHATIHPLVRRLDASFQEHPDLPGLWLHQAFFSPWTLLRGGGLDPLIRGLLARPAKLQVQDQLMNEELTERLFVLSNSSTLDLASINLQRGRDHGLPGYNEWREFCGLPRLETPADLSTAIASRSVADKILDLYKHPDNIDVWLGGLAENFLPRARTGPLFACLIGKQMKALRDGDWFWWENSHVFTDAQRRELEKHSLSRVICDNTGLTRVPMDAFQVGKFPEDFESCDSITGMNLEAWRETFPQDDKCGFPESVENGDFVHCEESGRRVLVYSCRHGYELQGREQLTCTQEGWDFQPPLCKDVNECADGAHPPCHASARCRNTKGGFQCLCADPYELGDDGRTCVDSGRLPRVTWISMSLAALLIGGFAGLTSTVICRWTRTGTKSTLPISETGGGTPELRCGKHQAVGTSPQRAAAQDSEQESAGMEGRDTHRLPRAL
Procedure, shortened: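 TPO residues 15–839 with C-terminal His6, baculovirus/T. ni expressed, purified by Ni affinity, anion exchange and size exclusion; 4.0 nM in 100 mM KPi pH 7.4, 10 min rt preincubation with inhibitor; then 400 μM KI/240 μM 3-iodotyrosine mix and 20 μM H2O2 (added solutions); 3,5-iodotyrosine formation monitored.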

[9] = biological target: T2, Myeloperoxidase (Homo sapiens); assay: Substrate activity at human MPO assessed as reversion of enzyme to resting state at 80 uM in presence of H2O2 by stopped flow assay
Procedure, shortened: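 Stopped-flow at 25 °C: syringe 1 with 2 μM MPO and 5 μM H2O2 in phosphate buffer, syringe 2 with inhibitor and 5 μM H2O2; equal volumes rapidly mixed, spectra acquired in PDA mode to follow several MPO species; representative of numerous replicates.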

[10] = biological target: T2, Myeloperoxidase (Homo sapiens); assay: Irreversible inhibition of human MPO peroxidase activity at 20 nM preincubated for up to 30 mins followed by H2O2 addition and 2 to 10 times compound dilution measured at 30 secs time interval for 5 mins by amplex red reagent based fluorescence assay
Procedure, shortened: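 MPO (20 nM, phosphate buffer) was preincubated with inhibitor and 100 nM H2O2 for 2, 10, 20 and 30 min. Inhibitor was at 5x–10x the Amplex Red IC50 when that IC50 was > 1 μM, or 2–10x the enzyme concentration when it was < 1 μM. Controls were peroxide with 0.2% DMSO, and 4-hydroxybenzoic acid hydrazide. Unbound inhibitor was removed on a G50 spin column. Flow-through was assayed by Amplex Red, and the initial rate gave % activity remaining versus control. Runs were repeated with 100 mM NaCl and 150 μM L-methionine.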

Structure (SMILES)	IC50 (Myeloperoxidase [5]) [nM]	further results
O=c1[nH]c(=S)n(C[C@H]2CCCO2)c2nc[nH]c12	9	IC50 (Myeloperoxidase [1]): 56 nM; Activity [2]: Not Active; Ratio IC50 [3]: 6; Activity [4]: < 20%; IC50 (Myeloperoxidase [6]): 12 nM; inhibition [7]: 30%; IC50 (Myeloperoxidase [8]): 1000 nM; IC50 (Thyroid peroxidase): 3900 nM
Cc1ccc(COc2nc(N)nc3[nH]nnc23)cc1	510	–
Nc1nc(OCc2ccccc2F)c2nn[nH]c2n1	78	–
Oc1nc(OCc2ccccc2)c2nn[nH]c2n1	> 13000	–
Nc1nc(OCc2ccccc2)c2[nH]cnc2n1 [6-O-BENZYLGUANINE]	> 13000	–
N[C@@H](Cc1c[nH]c2ccccc12)C(=O)OCc1ccccc1	200	Activity [9]: Active; IC50 (Myeloperoxidase [1]): 110 nM; Activity [2]: Not Active; Activity [4]: < 20%; IC50 (Myeloperoxidase [6]): > 13000 nM; inhibition [7]: 30%
Nc1nc(OCc2cccc(Cl)c2)c2nn[nH]c2n1	200	–
Nc1nc(OCc2ccc(F)cc2)c2nn[nH]c2n1	47	–
Nc1nc(OCCc2ccccc2)c2nn[nH]c2n1	630	–
Nc1nc(OCc2ccccc2)c2cn[nH]c2n1	> 13000	–
Nc1nc(OCc2ccccc2Cl)c2nn[nH]c2n1	180	–
Nc1nc(OCc2cccc(F)c2)c2nn[nH]c2n1	40	–
Cc1ccccc1COc1nc(N)nc2[nH]nnc12	470	–
Cn1nnc2c(OCc3ccccc3)nc(N)nc21	> 13000	–
NNC(=O)c1ccc(O)cc1	–	inhibition [10]: Active
c1ccc(COc2ncnc3[nH]nnc23)cc1	> 13000	–
COc1cccc(COc2nc(N)nc3[nH]nnc23)c1	490	–
Nc1nc(OCc2ccccc2)c2[nH]c(O)nc2n1	> 13000	–
CCNc1nc(OCc2ccccc2)c2nn[nH]c2n1	2900	–
Nc1nc(OCc2cccc(OC(F)F)c2)c2nn[nH]c2n1	200	–
Nc1nc(Oc2ccccc2)c2nn[nH]c2n1	> 13000	–
Nc1nc(OCc2ccc(C(F)(F)F)cc2)c2nn[nH]c2n1	140	–
